Assay results from ChEMBL document CHEMBL1795281, “Prenylated Polyhydroxy-p-terphenyls from Aspergillus taichungensis ZHN-7-07” (J Nat Prod, 2011).

Experiments:
Type in all cases: functional, cell-based
P388 = assay: Cytotoxicity against mouse P388 cells by MTT assay
Outline: (§1)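 MTT read-out on HL-60 and P-388 cell lines, with adriamycin as the positive control. IC50 values are means of three independent experiments.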

HL-60 = assay: Cytotoxicity against human HL60 cells by MTT assay; outline: as §1
A549 = assay: Cytotoxicity against human A549 cells by SRB assay
Outline: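 SRB staining assay on A-549 cells, run alongside an adriamycin positive control. IC50 values are means of three independent experiments.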

With `COc1cc(-c2ccccc2)c(OC)c(O)c1-c1ccc(O)c(O)c1` the IC50 (P388) was 2.7 µM, the IC50 (HL-60) was 9.89 µM and the IC50 (A549) was 40.7 µM.

`COc1cc(-c2ccc(O)cc2)c(OC)c(O)c1-c1ccc(O)c(O)c1` gave an IC50 (P388) of 28.1 µM, an IC50 (HL-60) of 9.86 µM and an IC50 (A549) of 34.7 µM.

For `COc1cc(-c2ccc(O)c(O)c2)c(OC)c(O)c1-c1ccc(O)c(O)c1`, the IC50 (P388) was 9.13 µM, the IC50 (HL-60) was 11 µM and the IC50 (A549) was 14.3 µM.

Work on `COc1c(-c2ccc(O)cc2)cc(OC)c2c1oc1cc(O)c(O)cc12` [CANDIDUSIN A] yielded an IC50 (P388) of 46.8 µM, an IC50 (HL-60) of 77.6 µM and an IC50 (A549) of 19.3 µM.

`COc1ccc(-c2cc(OC)c3c(oc4cc(O)c(O)cc43)c2OC)cc1` [CANDIDUSIN C] was tested, and the IC50 (P388) was 96.9 µM, the IC50 (HL-60) was 16.5 µM and the IC50 (A549) was 83.6 µM.

In the case of `COc1c(-c2ccc(O)c(CC=C(C)C)c2)cc(OC)c2c1oc1cc(O)c(O)cc12` [PRENYLCANDIDUSIN A], the IC50 (P388) is reported as 16.5 µM, the IC50 (HL-60) is reported as 11.8 µM and the IC50 (A549) is reported as 53.2 µM.

Compound `COc1cc2oc3c(OC)c(-c4ccc(O)c(CC=C(C)C)c4)cc(OC)c3c2cc1OC` [PRENYLCANDIDUSIN B] has an IC50 (P388) of 1.57 µM, an IC50 (HL-60) of 76.7 µM and an IC50 (A549) of 8.61 µM.

Work on `COc1cc2oc3c(OC)c(-c4ccc(O)c(CC=C(C)C)c4)cc(OC)c3c2cc1O` [PRENYLCANDIDUSIN C] yielded an IC50 (P388) of 75.7 µM, an IC50 (HL-60) of 10.1 µM and an IC50 (A549) of 12.3 µM.

For `COc1cc(-c2ccc(O)c(CC=C(C)C)c2)c(OC)c(O)c1-c1ccc(O)c(O)c1` [PRENYLTERPHENYLLIN A], the IC50 (P388) was 10.9 µM, the IC50 (HL-60) was 1.53 µM and the IC50 (A549) was 8.32 µM.

In the case of `COc1cc(-c2ccc(O)c(CC=C(C)C)c2)c(OC)c(O)c1-c1ccc(O)cc1` [PRENYLTERPHENYLLIN B], the IC50 (P388) is reported as 12.6 µM, the IC50 (HL-60) is reported as 38.6 µM and the IC50 (A549) is reported as > 100 µM.

With `COc1cc(-c2ccc(O)cc2)c(OC)c(O)c1-c1cc(O)c(O)c(CC=C(C)C)c1` [PRENYLTERPHENYLLIN C] the IC50 (P388) was 86.2 µM, the IC50 (HL-60) was 28.2 µM and the IC50 (A549) was > 100 µM.

`COc1cc(-c2ccc(O)cc2)c(OC)c(O)c1-c1ccc(O)c(CC=C(C)C)c1` [PRENYLTERPHENYLLIN] gave an IC50 (P388) of 1.99 µM, an IC50 (HL-60) of 2.75 µM and an IC50 (A549) of 3.62 µM.

`COc1cc(-c2ccc(O)cc2)c(OC)c(O)c1-c1ccc(O)cc1` [TERPHENYLLIN] was tested, and the IC50 (P388) was 17.8 µM, the IC50 (HL-60) was 11 µM and the IC50 (A549) was 12.2 µM.
